Tested on: MS2 coat protein
Assay: apparent Kd, MS2 coat protein; higher = weaker binding; RNA-MaP array; FMN 200 µM where present
Outline: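 Designs were transcribed by stalled E. coli RNA polymerase on Illumina sequencing-chip clusters. They were titrated with SNAP-549-labelled MS2 coat protein from 0.7 or 1.5 nM, doubling to 3 µM, without and then with constant ligand. Buffer: 100 mM Tris-HCl pH 7.5, 80 mM KCl, 4 mM MgCl2, BSA, DTT, yeast tRNA, Tween-20. Green signal was normalised to red-channel RNA signal and control-cluster median Fmax. Apparent Kd is the median of filtered per-cluster binding-curve fits.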

[1] = designed as: OFF switch for flavin mononucleotide, no ligand
[2] = ligand present: flavin mononucleotide, designed as: OFF switch for flavin mononucleotide
[3] = designed as: ON switch for flavin mononucleotide, no ligand
[4] = ligand present: flavin mononucleotide, designed as: ON switch for flavin mononucleotide

Sequence | apparent Kd [1] [µM] | apparent Kd [2] [µM] | apparent Kd [3] [µM] | apparent Kd [4] [µM]
UUUUAACAUGAGGAUCACCCAUGUGAGGAUAUCGAAAUUUAUAUUAAUAUUAAUAUAUCGAGAAGGCACAUUUU | 0.0798 | 0.104 | – | –
UUUUAACAUGAGGAUCACCCAUGUGAGGAUAUCGAAAUUUAUAUUAAUAUUAAUAUUUCGAGAAGGCACAUUUU | 0.142 | 0.154 | – | –
UUUUAACAUGAGGAUCACCCAUGUGAGGAUAUCGAAAUUUAUAUUAAUAUUAAUUUUACGAGAAGGCACAUUUU | 0.112 | 0.1 | – | –
UUUUAACAUGAGGAUCACCCAUGUGAGGAUAUCGAAAUUUAUAUUAAUAUUAUUAAAUCGAGAAGGCACAUUUU | 0.102 | 0.0974 | – | –
UUUUAACAUGAGGAUCACCCAUGUGAGGAUAUCGAAAUUUAUAUUAAUAUUAUUAUAACGAGAAGGCACAUUUU | 0.0665 | 0.0829 | – | –
UUUUAACAUGAGGAUCACCCAUGUGAGGAUAUCGAAAUUUAUAUUAAUAUUUAUUAAACGAGAAGGCACAUUUU | 0.0822 | 0.0807 | – | –
UUUUAACAUGAGGAUCACCCAUGUGAGGAUAUCGAAAUUUAUAUUAAUAUUUAUUAUUCGAGAAGGCACAUUUU | 0.152 | 0.167 | – | –
UUUUAACAUGAGGAUCACCCAUGUGAGGAUAUCGAAAUUUAUAUUAAUAUUUUUAAAUCGAGAAGGCACAUUUU | 0.121 | 0.109 | – | –
UUUUAACAUGAGGAUCACCCAUGUGAGGAUAUCGAAAUUUAUAUUUAUAUUAAUAAAUCGAGAAGGCACAUUUU | 0.117 | 0.117 | – | –
UUUUAACAUGAGGAUCACCCAUGUGAGGAUAUCGAAAUUUAUAUUUAUAUUUAUAUAACGAGAAGGCACAUUUU | 0.0724 | 0.0876 | – | –
UUUUAACAUGAGGAUCACCCAUGUGAGGAUAUCGAUUUUUAUAUUAAUAUUAAUAAAACGAGAAGGCACAUUUU | 0.123 | 0.0793 | – | –
UUUUAAUAAGAGAAGGAGGACUUCAUGAGGAUCACCCAUGUGUUAGUACUUAGGAUAUUUAAUAACAUGAGGAUCACCCAUGUC | – | – | 0.0441 | 0.043
UUUUACGAAGGAUAUACAUUUUUUUUAUUAUUUUCAUUAUUACAUGAGGAUCACCCAUGUAGAAGGUCGAUUUU | 0.0243 | 0.0237 | – | –
UUUUAGAGAGGAUAUAUAAAGUGAAACAUGAGGAUCACCCAUGUAAUUUUAUGGAUGUAAAUAGAAGGCUCAUUUA | 0.0333 | 0.0286 | – | –
UUUUAGCAAGGAUAUACAUUUUUUUUAUUAUCCUCAUUAUUACAUGAGGAUCACCCAUGUAGAAGGUGCAUUUU | 0.0759 | 0.0815 | – | –
UUUUAGUCAGGAUAUACAUGAGGAUCACCCAUGUAAAAUUUUAGUUUAAUUUGAAUGUGUAGAAGGGACAUUUU | 0.0247 | 0.0229 | – | –
UUUUAGUGAGGAUAUGUGGCUUCGAUCGUGAGAUCGAGGCUACAGAAGGCACAUGAGGAUCACCCAUGUUCCUA | 0.0166 | 0.0817 | – | –
UUUUCCAAUCAAGGAUAUGUAUUAAAGAUUUGAAAACAUGAGGAUCACCCAUGUAUAUGGUGGGAACAGAAGGUGAAUAAGUAA | 0.221 | 0.231 | – | –
UUUUCGAACCGAGGAUAUCCUUAUAAGAAACAUGAGGAUCACCCAUGUAAAGGGAAUUAUUUGUAGGAGAAGGCGGAUUUUGUU | – | – | 0.0444 | 0.0299
UUUUGACAUGAGGAUCACCCAUGUGAGGAUAUGGAGCGCGACCGCGCGGUCGCGUACACCAGAAGGCGCAGGAA | 0.0403 | 0.0708 | – | –
UUUUUACAUGAGGAUCACCCAUGUCAGGAUAUGGUUAUAUUUUAUUAUUUUAUUUUUUCCAGAAGGGACUAUUA | 0.343 | 0.162 | – | –
UUUUUAUAAGAGAAGGAGGACUUCAUGAGGAUCACCCAUGUGUUAGUACUUAGGAUAUUUAAUAACAUGAGGAUCACCCAUGUC | – | – | 0.0494 | 0.0492
UUUUUAUGAGAGAAGGAGGACUUCAUGAGGAUCACCCAUGUGUUAGUACUUAGGAUAUUUAAUAACAUGAGGAUCACCCAUGUC | – | – | 0.0511 | 0.0486
UUUUUCUCAGGAUAUACAUGAGGAUCACCCAUGUAUAUUAGUGAUAAUACAUGGGAAUGUAGAAGGGAGCUCAU | 0.164 | 0.123 | – | –
UUUUUGUCAGGAUAUGACUAGAUGCACGUUAGUGUAUUUACUUAGAAGGGACAUGAGGAUCACCCAUGUAUUCC | 0.0307 | 0.0267 | – | –
UUUUUGUCAGGAUAUGACUAGAUGCACGUUAGUGUGUUUACUUAGAAGGGACAUGAGGAUCACCCAUGUAUUCC | 0.0289 | 0.0241 | – | –
UUUUUGUCAGGAUAUGAUUAGAUCUACUUUUGUAGAUCUAAUCAGAAGGGACAUGAGGAUCACCCAUGUAGUUU | 0.0372 | 0.152 | – | –

From the EternaBench riboswitch data
